Assay results: ChEMBL document CHEMBL5360562 (Eur J Med Chem, 2023)
Values after ≈ are worked out from the molar mass of the structure shown. One block for each molecule: values may come before it.

Legend:
Format in all cases: functional
Acinetobacter baumannii [1] = assay: Antibacterial activity against Acinetobacter baumannii AB5075 assessed as reduction in bacterial growth incubated for 16 hrs by broth microdilution method
Acinetobacter baumannii [2] = assay: Potentiation of Clarithromycin antibacterial activity against Acinetobacter baumannii AB5075 assessed as clarithromycin MIC at 30 uM incubated for 16 hrs by broth microdilution method
Acinetobacter baumannii [3] = assay: Potentiation of Clarithromycin antibacterial activity against Acinetobacter baumannii AB5075 assessed as clarithromycin MIC at 7.5 uM incubated for 16 hrs by broth microdilution method
Acinetobacter baumannii [4] = assay: Potentiation of Clarithromycin antibacterial activity against Acinetobacter baumannii AB5075 assessed as fold reduction in clarithromycin MIC at 30 uM incubated for 16 hrs by broth microdilution method
Outline: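 Checkerboard-style potentiation by broth microdilution. 6 h day cultures in CAMHB diluted to 5×10^5 CFU/mL. Adjuvant added from 10 mM DMSO stock at fixed concentration throughout. […] Controls: antibiotic alone, adjuvant alone, media only. Incubated stationary at 37 °C for 16 h. MIC is lowest concentration with no visible growth; fold reduction taken against the antibiotic-alone lane.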

Acinetobacter baumannii [5] = assay: Potentiation of Clarithromycin antibacterial activity against Acinetobacter baumannii AB5075 assessed as clarithromycin MIC at 20 uM incubated for 16 hrs by broth microdilution method
Acinetobacter baumannii [6] = assay: Potentiation of Clarithromycin antibacterial activity against Acinetobacter baumannii AB5075 assessed as reduction in clarithromycin MIC at 20 uM incubated for 16 hrs by broth microdilution method
Acinetobacter baumannii [7] = assay: Potentiation of Clarithromycin antibacterial activity against Acinetobacter baumannii AB5075 assessed as clarithromycin MIC at 10 uM incubated for 16 hrs by broth microdilution method
Acinetobacter baumannii [8] = assay: Potentiation of Azithromycin antibacterial activity against Acinetobacter baumannii AB5075 assessed as azithromycin MIC at 30 uM incubated for 16 hrs by broth microdilution method
Acinetobacter baumannii [9] = assay: Potentiation of Azithromycin antibacterial activity against Acinetobacter baumannii AB5075 assessed as azithromycin MIC at 20 uM incubated for 16 hrs by broth microdilution method
Acinetobacter baumannii [10] = assay: Potentiation of Azithromycin antibacterial activity against Acinetobacter baumannii AB5075 assessed as azithromycin MIC at 10 uM incubated for 16 hrs by broth microdilution method
Acinetobacter baumannii [11] = assay: Potentiation of erythromycin antibacterial activity against Acinetobacter baumannii AB5075 assessed as erythromycin MIC at 30 uM incubated for 16 hrs by broth microdilution method
Acinetobacter baumannii [12] = assay: Potentiation of erythromycin antibacterial activity against Acinetobacter baumannii AB5075 assessed as erythromycin MIC at 20 uM incubated for 16 hrs by broth microdilution method
Acinetobacter baumannii [13] = assay: Potentiation of erythromycin antibacterial activity against Acinetobacter baumannii AB5075 assessed as erythromycin MIC at 10 uM incubated for 16 hrs by broth microdilution method
Acinetobacter baumannii [14] = assay: Potentiation of rifampicin antibacterial activity against Acinetobacter baumannii AB5075 assessed as rifampicin MIC at 30 uM incubated for 16 hrs by broth microdilution method
Acinetobacter baumannii [15] = assay: Potentiation of rifampicin antibacterial activity against Acinetobacter baumannii AB5075 assessed as rifampicin MIC at 20 uM incubated for 16 hrs by broth microdilution method
Acinetobacter baumannii [16] = assay: Potentiation of rifampicin antibacterial activity against Acinetobacter baumannii AB5075 assessed as rifampicin MIC at 10 uM incubated for 16 hrs by broth microdilution method
Acinetobacter baumannii [17] = assay: Antibacterial activity against Acinetobacter baumannii AB967 assessed as reduction in bacterial growth incubated for 16 hrs by broth microdilution method
Outline: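 Six-hour CAMHB day cultures were diluted to 5×10^5 CFU/mL in CAMHB and dosed from DMSO stocks. Two-fold serial dilutions were made in broth, with a medium-only blank. Plates were incubated stationary at 37 °C for 16 h and read at OD600. The MIC was the lowest concentration giving <10% growth versus the positive control.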

Acinetobacter baumannii [18] = assay: Antibacterial activity against Acinetobacter baumannii AB3785 assessed as reduction in bacterial growth incubated for 16 hrs by broth microdilution method
Acinetobacter baumannii [19] = assay: Antibacterial activity against Acinetobacter baumannii AB4498 assessed as reduction in bacterial growth incubated for 16 hrs by broth microdilution method
Acinetobacter baumannii [20] = assay: Antibacterial activity against Acinetobacter baumannii AB5711 assessed as reduction in bacterial growth incubated for 16 hrs by broth microdilution method
Pseudomonas aeruginosa = assay: Antibacterial activity against Pseudomonas aeruginosa PAO1 assessed as inhibition of bacterial growth incubated for 16 hrs by broth microdilution method
Outline: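 Standalone MIC by broth microdilution. 6 h day cultures in cation-adjusted Mueller-Hinton broth (CAMHB) diluted to 5×10^5 CFU/mL. Compound added from 10 mM DMSO stock to 200 μM (highest concentration), then twofold serial dilution. Incubated stationary at 37 °C for 16 h. OD600 read; MIC is lowest concentration with <10% growth versus positive control.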

SMILES: Nc1nc(-c2ccc(NC(=O)Nc3ccc(-c4c[nH]c(N)n4)cc3)cc2)c[nH]1
MIC (Acinetobacter baumannii [1]): > 200 µM
MIC (Acinetobacter baumannii [2]): 0.125 µg/mL
MIC (Acinetobacter baumannii [3]): 8 µg/mL
fold change (FC) (Acinetobacter baumannii [4]): 256
MIC (Acinetobacter baumannii [5]): 0.5 µg/mL
fold change (FC) (Acinetobacter baumannii [6]): 64
MIC (Acinetobacter baumannii [7]): 4 µg/mL
MIC (Acinetobacter baumannii [8]): 0.5 µg/mL
MIC (Acinetobacter baumannii [9]): 1 µg/mL
MIC (Acinetobacter baumannii [10]): 8 µg/mL
MIC (Acinetobacter baumannii [11]): 0.5 µg/mL
MIC (Acinetobacter baumannii [12]): 2 µg/mL
MIC (Acinetobacter baumannii [13]): 8 µg/mL
MIC (Acinetobacter baumannii [14]): 0.007 µg/mL
MIC (Acinetobacter baumannii [15]): 0.125 µg/mL
MIC (Acinetobacter baumannii [16]): 2 µg/mL

MIC (Acinetobacter baumannii [17]): 16 µg/mL (≈ 21.4 µM)
MIC (Acinetobacter baumannii [18]): 64 µg/mL (≈ 85.6 µM)
MIC (Acinetobacter baumannii [19]): 64 µg/mL (≈ 85.6 µM)
MIC (Acinetobacter baumannii [20]): 64 µg/mL (≈ 85.6 µM)
MIC (Pseudomonas aeruginosa): > 200 µM
SMILES: CC[C@H]1OC(=O)[C@H](C)[C@@H](O[C@H]2C[C@@](C)(OC)[C@@H](O)[C@H](C)O2)[C@H](C)[C@@H](O[C@@H]2O[C@H](C)C[C@H](N(C)C)[C@H]2O)[C@](C)(OC)C[C@@H](C)C(=O)[C@H](C)[C@@H](O)[C@]1(C)O [CLARITHROMYCIN]
